Shown are actives, neighbours in structure and some others; about 1.2% of the full set was active somewhere.
FID counter: counter-screen for HCV NS3 helicase inhibitors: DNA intercalator displacement; hit rate 0.17% among 290,000; inhibition, % at 7.9 µM; DNA fluorescent intercalator displacement, fluorescence; in the data active = inhibition above about 37%;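 also: higher means more ethidium bromide displaced from hairpin DNA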
Wee1 stabilizer: blocks degradation of human Wee1 kinase; P30291; HeLa Luc-Wee1K328M stability, luciferase luminescence; 100% = proteasome inhibitor MG132 effect; reporter increase, % at 5 µM; hit rate 1.2% among 220,000; AID 1321;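 active = activation above the mean of all tested compounds plus 3 SD, set per screening run, cut at about 8.8% in these data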;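 also: cells exposed to compound for 20 h before luminescence read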
Target sequence (P30291 whole entry K328M): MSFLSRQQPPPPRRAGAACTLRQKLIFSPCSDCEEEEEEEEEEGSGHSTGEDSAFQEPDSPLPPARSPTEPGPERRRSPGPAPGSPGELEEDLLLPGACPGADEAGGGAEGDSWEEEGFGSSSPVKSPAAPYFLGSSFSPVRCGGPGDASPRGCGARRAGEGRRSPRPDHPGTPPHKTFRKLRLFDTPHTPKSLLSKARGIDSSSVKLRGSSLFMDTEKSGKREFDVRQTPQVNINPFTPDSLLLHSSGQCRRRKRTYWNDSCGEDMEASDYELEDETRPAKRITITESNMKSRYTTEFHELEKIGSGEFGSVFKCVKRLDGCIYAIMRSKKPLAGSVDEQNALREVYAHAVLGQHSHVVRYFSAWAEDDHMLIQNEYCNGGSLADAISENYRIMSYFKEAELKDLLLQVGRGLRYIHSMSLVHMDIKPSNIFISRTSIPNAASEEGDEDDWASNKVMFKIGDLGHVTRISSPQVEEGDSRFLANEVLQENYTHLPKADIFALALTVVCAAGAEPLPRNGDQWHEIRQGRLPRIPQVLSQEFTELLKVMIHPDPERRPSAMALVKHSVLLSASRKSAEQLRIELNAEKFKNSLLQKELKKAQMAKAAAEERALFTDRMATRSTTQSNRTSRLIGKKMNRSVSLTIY
RBBP9 inh: blocks human serine hydrolase RBBP9; inhibition, % at 7.94 µM; recombinant RBBP9, FP-Rh probe fluorescence polarization; O75884; hit rate 0.2% among 220,000; AID 1515;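 active = inhibition above the campaign mean of all tested compounds plus 3 SD, cut at about 14% in these data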
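Measured by: FP readout at 525/598 nm; material: recombinant human RBBP9; also added: Serine-hydrolase probe FP-Rh, 375 nM pre-mixing; medium: Tris buffer pH 8.0, NaCl, Pluronic; replication: one well per compound; doses: one concentration, 7.94 µM nominal, 0.794% DMSO; timing: preincubation 30 min plus labeling 45 min at 25 °C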
Rad51 HR inh: blocks human Rad51 in homologous recombination; hRad51 DNA strand exchange, fluorescence dequenching; inhibition, % at 10 µM; hit rate 0.085% among 200,000;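 active = inhibition above 40% at the single screening dose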
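material = hRad51 filaments on single-stranded DNA | timing = filaments 15 min 37 °C, then compound 30 min | signal = FRET fluorescence dequenching, excitation 485 nm, emission 520 nm | benchmarks = control wells and blank wells on each plate | evaluation = percent inhibition relative to plate controls and blanks | compound = 10 µM final, single point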
Wee1 stab conf: human Wee1 degradation inhibition, confirmation; activation, % at 5 µM; hit rate 4% among 1,100; AID 1410; HeLa Luc-Wee1K328M degradation, luminescence; vehicle 0%, proteasome-blocked wells 100%; shares compounds with Wee1 stabilizer; in the data active = activation above about 8.9%
Each line names hits and unclear results; the compound was inactive in the other large screens (follow-up assays come after a bar, where shown).

C/C=C/C=C/C(=O)Nc1nccs1	Wee1 stabilizer 11 (no result: Rad51 HR inh) | Wee1 stab conf inactive
COc1ccc(-c2cc(-c3c(O)c(OC)c4occc4c3OC)[nH]n2)cc1	none
Cc1cc(NC(=O)c2ccc(F)c(S(=O)(=O)N3CCCCC3)c2)no1	none (no result: Wee1 stabilizer, RBBP9 inh, Rad51 HR inh)
CN(CC1CCCN(CCc2cccc(C(F)(F)F)c2)C1)C(=O)c1cc2ccccc2o1 (configuration not stated)	none (no result: Wee1 stabilizer, RBBP9 inh, Rad51 HR inh)
COc1cccc(/C=N/Nc2ccc(S(=O)(=O)O)cc2)c1O	Wee1 stabilizer 18 | Wee1 stab conf inactive
COc1cc(-c2nc3ccccn3c2/N=C/c2ccccc2)ccc1O	Wee1 stabilizer 68 | Wee1 stab conf inactive
Cc1c2c(c(C)n1C)C(C(=O)NC1CCCCC1)N(Cc1ccccc1)C2=O (configuration not stated)	none
N=c1n(CC(=O)c2ccc(Br)s2)c2ccccc2n1Cc1ccccc1	Wee1 stabilizer 10.2 (no result: Rad51 HR inh)
CCC(C)NC(=O)CC(c1ccccc1)c1cc(C)ccc1O (configuration not stated)	none
COc1ccc(-c2noc(-c3ccc4c(c3)OCO4)n2)cc1	none
Cc1cc(-c2onc(C)c2C(=O)Oc2ccc(Cl)cc2)no1	none
Cc1ccc(/C=C/C(=O)NCCCc2ccccc2)cc1	Wee1 stabilizer 19 | Wee1 stab conf inactive
Cc1ccc(NC(=O)NCc2c(C)nn(C)c2C)cc1Cl	Wee1 stabilizer 18 | Wee1 stab conf inactive
COC(=O)c1ccccc1N=Nc1c(N)[nH][nH]c1=O	Wee1 stabilizer 18 | Wee1 stab conf inactive
CC1=Nc2cccc([N+](=O)[O-])c2NC(=O)C1	Wee1 stabilizer 15
COc1ccc(OC)c(NC(=O)CNC(=O)c2cccs2)c1	none
COc1ccc(Cn2c(=O)[nH]c3cc(C(=O)NC4CCCC4)ccc3c2=O)cc1	none
BrC(/C=N/N1CCN(Cc2ccccc2)CC1)=C/c1ccccc1	Wee1 stabilizer 23 (no result: Rad51 HR inh) | Wee1 stab conf inactive
COc1nc(N2CCOCC2)nc(-n2cccc2)n1	Wee1 stabilizer 9.2
CCn1ccnc1CNC(=O)c1ccc(OC2CCN(C(=O)COC)CC2)cc1	none (no result: Wee1 stabilizer, RBBP9 inh, Rad51 HR inh)
CNCC(O)COc1ccccc1 (configuration not stated)	none
CCc1ccc(-c2cc(C(=O)NN3CCOCC3)c3ccccc3n2)cc1	Wee1 stabilizer 27.6
CCN(CC)c1ccc(/C=N/NC(=S)NC)c(O)c1	Wee1 stabilizer 14 (no result: Rad51 HR inh) | Wee1 stab conf inactive
CC(C)c1ccc(N(CC(=O)NC2CCCC2)C(=O)CCC(=O)Nc2ccccn2)cc1	none (no result: Wee1 stabilizer, RBBP9 inh, Rad51 HR inh)
COc1ccc(/C=C(/C#N)C(=O)NC2CCCCC2)cc1Br	none
CCOC(=O)N1CCN(C(=O)Cn2cc3c(n2)CCCC3)CC1	Wee1 stabilizer 10.5
CCCC(=O)Nc1ccc2c(c1)nc(CN1CCCC1)n2C	none
S=c1[nH]nc(-c2ccco2)n1/N=C/c1ccc(Cl)cc1	Wee1 stabilizer 13.0 | Wee1 stab conf inactive
CCOC(=O)CC(=O)CSc1nc(C)cc(-c2cccnc2)c1C#N	none
CN(c1ccccc1)S(=O)(=O)c1cccc(NC(=O)CSc2n[nH]c(N)n2)c1	none
S=c1[nH]nc(-c2ccco2)n1/N=C/c1ccccc1Cl	none
O=C(CCC1CCCC1)N1CCC(N2CCCCCC2)CC1	Wee1 stabilizer 12 | Wee1 stab conf inactive
O=C(/C=C/c1ccc(Cl)cc1)Nc1nccs1	Wee1 stabilizer 13 | Wee1 stab conf inactive
CNCC(O)CN(c1ccccc1)c1ccccc1 (configuration not stated)	Wee1 stabilizer 9.7
O=c1c2cc(N3CCOCC3)ccc2[nH]c(=S)n1Cc1ccccc1Cl	none
COc1ccc(Cc2nc3ccc(C(=O)N(C)CCCN4CCOCC4)cc3o2)cc1	none (no result: Wee1 stabilizer, RBBP9 inh, Rad51 HR inh)
COc1cccc2cc(-c3cn4ccc(C)cc4n3)c(=O)oc12	Wee1 stabilizer 14 | Wee1 stab conf inactive
CCCCCOC(=O)CSc1nnc(-c2cc(OC)c(OC)c(OC)c2)o1	Wee1 stabilizer 9.0
Cc1[nH]c2ccccc2c1/C=N/NC(=O)c1ccccc1	none (no result: Wee1 stabilizer, RBBP9 inh, Rad51 HR inh)
c1ccc(CSCc2cn3ccccc3n2)cc1	none
COc1cccc(-c2nnc(-c3ccc(C)o3)o2)c1	none
O=C(N/N=C/c1ccc2ncccc2c1)c1ccco1	Wee1 stabilizer 13 | Wee1 stab conf inactive
Cc1ccc(CN(C(=O)c2ccc(Cl)c([N+](=O)[O-])c2)C2CCS(=O)(=O)C2)o1 (configuration not stated)	none (no result: Wee1 stabilizer, RBBP9 inh, Rad51 HR inh)
Cc1nc2ncccn2c1-c1csc(Nc2ccccc2)n1	none (no result: Rad51 HR inh)
CCn1cc(C(=O)NCCN(C)C)c(=O)c2cc(F)c(N3CCN(C)CC3)cc21	FID counter 56 (no result: Wee1 stabilizer, RBBP9 inh, Rad51 HR inh)
CC(C)Cn1c(-c2ccc(C#N)cc2)nc2c1c(=O)[nH]c(=O)n2CC(C)C	Wee1 stabilizer 36 | Wee1 stab conf inactive
COc1cccc(OCC(=O)Nc2c3c(nn2-c2ccccc2)CS(=O)(=O)C3)c1	none (no result: Wee1 stabilizer, RBBP9 inh, Rad51 HR inh)
O=S(=O)(c1ccc(N2CCCCCC2)nc1)N1CCCC1	Wee1 stabilizer 13 | Wee1 stab conf inactive
CC1(C)CC(=O)C(C(c2ccncc2)C2C(=O)CC(C)(C)CC2=O)C(=O)C1	Wee1 stabilizer 13 | Wee1 stab conf inactive
O=[N+]([O-])c1cc(/C=N/N2CCN(Cc3ccccc3)CC2)ccc1Cl	Wee1 stabilizer 15 | Wee1 stab conf inactive
O=Cc1cc(N=Nc2ccccc2Cl)ccc1O	none
O=C(Oc1ccc(Nc2ncnc3ccccc23)cc1)c1cccnc1	none
Cc1ccc(C)c(N(CC(=O)NC2CCCC2)C(=O)CCCC(=O)Nc2ccccn2)c1	Wee1 stabilizer 8.9
NC(=O)CCn1c2ccccc2c2ccccc21	none
Cc1cc2c(cc1C)C(c1ccccc1Br)CC(=O)N2 (configuration not stated)	Wee1 stabilizer 15 | Wee1 stab conf inactive
Cc1c(C(=O)N2CCc3ccccc32)oc2ccccc12	Wee1 stabilizer 11 | Wee1 stab conf inactive
O=C(O)Cn1c(O)c(C2=c3ccccc3=NC2=O)sc1=O	none (no result: Wee1 stabilizer, RBBP9 inh, Rad51 HR inh)
CCCn1c(=N)n(CC(O)c2ccc(C)cc2)c2ccccc21 (configuration not stated)	none
O=C(c1ccc(Br)o1)N1CCc2ccccc21	Wee1 stabilizer 13 | Wee1 stab conf inactive
CCN1CCCC(OC(=O)c2cc(-c3ccc(C)cc3)nc3ccccc23)C1 (configuration not stated)	FID counter 38.5
COC(=O)C1=C(C)N(Cc2ccc(C)cc2)C(=O)/C1=C\c1ccc(O)c(OC)c1	none
Cc1cc(/C=C(\C#N)C(=O)NC2CCCCCC2)c(C)n1C	Wee1 stabilizer 28 | Wee1 stab conf inactive
